Screens deposited in PubChem by Sanford-Burnham Center for Chemical Genomics.
SUMO1-SIM PPI: modulators of human SUMO1-mediated protein-protein interactions; P63165; AID 602429; inhibition, % at 20 µM; actives 0.33% (n = 360,000); SUMO1 binding to a labelled peptide, TR-FRET, 1 h; in the data active = inhibition above about 37%
STEP block: inhibitors of human striatal-enriched phosphatase STEP. P54829. actives 0.25% (n = 360,000). inhibition, % at 20 µM. recombinant STEP, OMFP fluorogenic substrate, fluorescence. AID 588621;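 active = inhibition at 20 µM, scaled per plate between control wells, above about 37%, limit read from the data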;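 also: 0% = DMSO with enzyme and substrate and 100% = substrate only without enzyme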
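Material: STEP (striatal-enriched tyrosine phosphatase) enzyme, cell-free | Medium: 50 mM Bis-Tris pH 6.0 with 2.5 mM DTT and 0.005% Tween 20 | Read-out: Percent inhibition scaled to no-enzyme and uninhibited-enzyme controls, plate-pattern corrected | Signal: Fluorescence read at 480 nm ex / 540 nm em | Times: 20 min reaction, room temperature, in the dark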
LMPTP inh: blocks human LMPTP phosphatase; recombinant LMPTP-A, OMFP fluorogenic substrate, fluorescence intensity; inhibition, % at 20 µM; actives 0.22% (n = 360,000); P24666;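 active = compounds that cut the enzyme signal by at least half of the control window in the single-dose screen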;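 also: plate controls were DMSO wells with enzyme plus substrate for no effect and substrate without enzyme for full effect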
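material = LMPTP-A | quantity = 0.625 nM enzyme | reagent = OMFP substrate, 400 µM final | buffer or medium = Bis-Tris pH 6.0, DTT, detergent | detection = endpoint fluorescence intensity from OMFP dephosphorylation | dosing = single 20 µM dose | read-out basis = % inhibition relative to no-enzyme and uninhibited control wells | control set = no-enzyme and uninhibited controls | timing = 50 min at room temperature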
Scp-1 inhibitor: Scp-1 (human) phosphatase inhibition | Q9GZU7 | Recombinant Scp1, phosphopeptide, malachite green phosphate absorbance | inhibition, % at 20 µM | actives 0.88% (n = 340,000) | AID 493091;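 active = inhibition above about 50% at 20 µM, limit read from the data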;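 also: plate controls were DMSO wells with enzyme for no effect and wells lacking enzyme for full effect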
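Material – SCP-1 phosphatase catalytic domain, residues 76-261 · Buffer or medium – Acidic Tris acetate buffer with magnesium and detergent · Also added – Phospho 17-mer peptide substrate · Compound – single 20 µM dose, 1% DMSO · Times – 45 min room-temperature reaction, 5 min colour, 30 min stabiliser · Technique – Phosphate-binding colour reagent, absorbance read at 630 nm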
DNMT1 inh: DNMT1 (human) enzyme inhibition; P26358; DNMT1 molecular beacon, Hinp1I cleavage, fluorescence; inhibition (reported as % activation of signal), % at 10 µM; actives 0.83% (n = 360,000); in the data active = inhibition above about 50%
Target sequence (P26358 504-1616 limits assumed): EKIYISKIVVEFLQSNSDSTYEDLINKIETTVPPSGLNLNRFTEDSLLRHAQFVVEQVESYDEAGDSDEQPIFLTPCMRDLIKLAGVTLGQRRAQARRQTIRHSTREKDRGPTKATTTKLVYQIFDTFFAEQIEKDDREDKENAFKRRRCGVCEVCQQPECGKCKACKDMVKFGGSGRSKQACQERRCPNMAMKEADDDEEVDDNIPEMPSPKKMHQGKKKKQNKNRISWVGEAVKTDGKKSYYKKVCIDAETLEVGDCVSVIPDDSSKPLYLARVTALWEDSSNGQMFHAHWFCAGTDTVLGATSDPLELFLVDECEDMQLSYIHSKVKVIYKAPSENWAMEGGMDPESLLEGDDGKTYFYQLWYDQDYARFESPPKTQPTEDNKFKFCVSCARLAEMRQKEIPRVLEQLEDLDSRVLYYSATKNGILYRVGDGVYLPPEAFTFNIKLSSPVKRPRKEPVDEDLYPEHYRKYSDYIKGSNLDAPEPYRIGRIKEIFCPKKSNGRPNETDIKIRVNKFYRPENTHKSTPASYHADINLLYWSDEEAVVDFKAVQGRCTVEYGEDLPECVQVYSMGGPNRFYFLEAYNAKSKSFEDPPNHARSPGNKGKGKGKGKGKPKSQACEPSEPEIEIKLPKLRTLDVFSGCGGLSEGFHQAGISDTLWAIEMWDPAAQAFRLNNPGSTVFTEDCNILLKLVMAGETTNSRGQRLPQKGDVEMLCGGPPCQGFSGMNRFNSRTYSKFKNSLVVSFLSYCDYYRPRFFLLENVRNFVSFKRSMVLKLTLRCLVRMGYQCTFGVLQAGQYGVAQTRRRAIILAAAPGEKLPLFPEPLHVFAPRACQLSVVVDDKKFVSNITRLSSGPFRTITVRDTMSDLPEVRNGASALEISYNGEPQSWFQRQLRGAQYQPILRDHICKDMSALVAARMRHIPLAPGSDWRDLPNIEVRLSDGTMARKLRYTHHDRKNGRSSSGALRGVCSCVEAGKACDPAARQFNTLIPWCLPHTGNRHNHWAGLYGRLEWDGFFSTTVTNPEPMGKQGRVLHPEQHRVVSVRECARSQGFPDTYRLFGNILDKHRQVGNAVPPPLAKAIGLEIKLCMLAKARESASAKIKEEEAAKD
Scp-1 conf: Scp-1 (human) inhibition, single-dose confirmed. shares compounds with Scp-1 inhibitor. recombinant SCP-1 catalytic domain, phosphate release, malachite green absorbance. inhibition, % at 20 µM. actives 61% (n = 2,500). AID 540281;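 also: plate controls were DMSO with enzyme for no effect and buffer wells lacking enzyme for full effect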
MG interference: colorimetric interference in Scp-1 counter-screen. shares compounds with Scp-1 inhibitor. Colorimetric interference counterscreen, malachite green absorbance 630 nm. apparent inhibition (interference), % at 20 µM. 2,500 tested, under 10 active. AID 540313;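 also: compounds added after enzyme reaction finished so only phosphate colour detection is probed; plate controls were DMSO wells with completed Scp-1 reaction for no effect and substrate wells lacking enzyme for full effect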
Scp1 DSF: validation of human Scp-1 inhibitors by thermal shift binding; shares compounds with Scp-1 inhibitor; AID 540329; actives 25% (n = 1,500); Recombinant SCP1, Sypro Orange thermal shift Tm; thermal shift relative to vanadate control, % at 40 µM;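 active = substances whose mean melting-temperature shift, as a percentage of the reference inhibitor's shift, reaches about 5.3%, limit read from the data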;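 also: 0% = Tm of DMSO wells and 100% = Tm with sodium orthovanadate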
* hit, by the source's call; . = not tested or not shown. An excerpt weighted towards active compounds, which were near 1.8% of everything screened.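 The calls were made as follows, unless noted: active = inhibition of at least 30% at 20 µM; inactive = the rest.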

SMILES | SUMO1-SIM PPI | STEP block | LMPTP inh | Scp-1 inhibitor | DNMT1 inh | Scp-1 conf | MG interference | Scp1 DSF
CSCC[C@H](NC(=O)c1cccc(S(=O)(=O)N2CCCCC2)c1)c1nc2ccccc2[nH]1 | -1 | 0 | -1 | 59* | 2 | 3 | -5 | .
Nc1nc(=O)n(C2CC(O)C(CO)O2)cc1F (configuration not stated) | -2 | 0 | 0 | 0 | -30 | -3 | -8 | .
CCOc1cccc(/C=N/NC(=O)CC2C(=O)NN=C2C)c1O (configuration not stated) | 2 | 2 | -1 | -9 | 0 | -6 | -11 | .
CCOC(=O)c1[nH]c(C)c(C(=O)NCc2ccco2)c1C | 1 | 5 | 0 | 64* | 3 | -8 | -16 | .
COc1ccccc1P(=O)(c1ccccc1)c1ccccc1 | 5 | -2 | -1 | -4 | 1 | . | . | .
CCCC(=O)N(CCN1CCOCC1)c1nc2c(F)cc(F)cc2s1 | 1 | 1 | 0 | 13 | 2 | . | . | .
Cc1cc(C)cc(N(CCC#N)C(=O)COC(=O)c2ccc(OCc3c(C)noc3C)cc2)c1 | 6 | 0 | 1 | 51* | 0 | -16 | -12 | .
CCOC(=O)/C=C1\CC(C(=O)OCC)Oc2c(OC)cccc21 (configuration not stated) | -5 | -1 | -1 | 103* | 7 | 67* | -16 | -14
CC(=O)Nc1nnc(SCC(=O)Nc2ccc(N3CCOCC3)c(Cl)c2)s1 | -1 | 1 | 1 | 63* | -3 | -3 | -8 | .
Cc1nc2nc(-c3ccccc3)cc(=O)n2[nH]1 | -2 | -1 | -1 | -4 | -3 | . | . | .
CC(=O)c1ccc(NC(=O)c2cccc(N3C(=O)c4ccccc4C3=O)c2)cc1 | 84* | 98* | 55* | 97* | 40 | 48* | -13 | -15
CCOc1ccccc1-c1nc(-c2cc3ccc(C)cc3[nH]c2=O)no1 | 0 | 33 | 3 | 57* | 4 | 39* | -4 | -4
Cn1c(C2CCCCC2)nc2cc(N)ccc21 | -5 | -2 | 1 | -8 | -2 | . | . | .
CC(=O)Nc1nc2c(ccc3ccccc32)s1 | 6 | -2 | -1 | 72* | -4 | 6 | -8 | .
CCN1CCN(CCCNC(=O)CNC(=O)c2nn(-c3ccc(OC)cc3OC)c(=O)c3ccccc23)CC1 | 5 | -1 | -2 | 1 | 1 | . | . | .
COc1ccc(S(=O)(=O)Nc2cccc3c2O[C@H](CN(C)S(=O)(=O)c2ccc(F)cc2)[C@H](C)CN([C@H](C)CO)C3=O)cc1 | 6 | 4 | -1 | -3 | -2 | . | . | .
CN(C)CCN(Cc1ccccc1)C(c1cc2ccccc2o1)c1nnnn1C(C)(C)C (configuration not stated) | 0 | . | -2 | . | . | . | . | .
O=C(O)C(Cc1cn[nH]n1)=NO | -5 | 2 | -1 | 57* | 1 | -12 | -11 | .
Cc1cc2oc3ccc(NCCCN4CCOCC4)cc3c(=O)c2cc1C | -29 | 4 | 1 | -11 | -2 | . | . | .
CCOC(=O)/C=C1\CN(C(C)c2ccccc2)S(=O)(=O)c2ccccc21 (configuration not stated) | -3 | 2 | 1 | 84* | 3 | 46* | -18 | -20
O=C(COC(=O)c1ccc([N+](=O)[O-])s1)Nc1ccccc1 | 22 | 1 | -2 | -10 | -1 | . | . | .
O=C(NS(=O)(=O)c1ccccc1)c1cccc(Br)c1 | 5 | -2 | -2 | 62* | 2 | -5 | -10 | .
Nn1c(SCC(=O)NC(=O)NCc2ccco2)nnc1-c1ccc(OC(F)F)cc1 | 4 | -4 | 7 | 63* | 49 | 54* | -22 | 3
CO[C@@]1(NC(=O)Cc2cccs2)C(=O)N2C(C(=O)O)=C(COC(N)=O)CS[C@@H]21 | 8 | 5 | -1 | 52* | 6 | 41* | -10 | 2
O=[N+]([O-])c1cc(S(=O)(=O)Nc2ccccc2)ccc1NCc1ccccc1 | -17 | -4 | 3 | -5 | -2 | . | . | .
SMILES | SUMO1-SIM PPI | STEP block | LMPTP inh | Scp-1 inhibitor | DNMT1 inh | Scp-1 conf | MG interference | Scp1 DSF
N#CCc1ccc(NC(=O)/C=C/c2ccc([N+](=O)[O-])o2)cc1 | -22 | 3 | 5 | 40 | 27 | . | . | .
CCOC(=O)C1=C(N)n2c(s/c(=C/c3ccco3)c2=O)=C(C(=O)OC)C1c1ccco1 (configuration not stated) | 4 | -1 | 0 | 3 | 12 | . | . | .
COc1ccc(/C=C2\SC(=S)N(CCC(=O)Nc3cccc(C(=O)O)c3)C2=O)cc1 | 0 | 18 | 1 | 61* | -2 | 53* | -10 | 18*
O=C(CSc1ccc(Cl)cc1)N/N=C/c1cccnc1 | -2 | -1 | -1 | -1 | 0 | . | . | .
O=C(N/N=C/c1ccncc1)c1ccc(NC(=O)c2ccc(Cl)cc2)cc1 | -1 | 21 | 11 | 64* | 1 | 26 | -10 | .
CCn1c(SCC(=O)N/N=C/C(C)=C/c2ccco2)nnc1-c1ccccc1 | 9 | 2 | 0 | 88* | 10 | 50* | -12 | 4
O=C(Cn1ncc(Cl)c(Cl)c1=O)NC1CCS(=O)(=O)C1 (configuration not stated) | 8 | 1 | 0 | 88* | 4 | 69* | -8 | -11
CCN(CC)c1ccc(/C=N/NC(=O)c2ccc([N+](=O)[O-])cc2)cc1 | -11 | 1 | 1 | -1 | 12 | . | . | .
O=C(N/N=C/c1cc([N+](=O)[O-])ccc1Cl)c1ccc2nc[nH]c2c1 | 19 | 2 | -1 | 55* | 3 | 28 | -2 | .
Cc1ccc(S(=O)(=O)N(C)C[C@@H]2OCCCC[C@@H](C)Oc3ccc(NS(=O)(=O)c4c(C)noc4C)cc3C(=O)N([C@H](C)CO)C[C@@H]2C)cc1 | -2 | 0 | 0 | . | -3 | . | . | .
O=C(O)/C=C/C(=O)Nc1ccc(NC(=O)c2ccccc2)c(Cl)c1 | 6 | 3 | 2 | 73* | 1 | 1 | -8 | .
O=C(NCc1ccco1)c1ccc(Cn2cc([N+](=O)[O-])cn2)o1 | -11 | -1 | -1 | 0 | 4 | . | . | .
CN(C)c1ccc(CNC(=O)CCS(=O)(=O)c2ccc3c(c2)n(C)c(=O)c(=O)n3C)cc1 | 23 | 2 | -1 | 64* | 30 | 25 | -12 | .
COc1ccc(CNC(=O)CCCn2c(=S)[nH]c3cc4c(cc3c2=O)OCO4)cc1 | -29 | 8 | 0 | -5 | 2 | . | . | .
